Assay results: the EternaBench riboswitch data

Key:
MS2 coat protein [1] = test: apparent Kd, MS2 coat protein; higher = weaker binding; RNA-MaP array
Method in brief: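 The designed RNAs, transcribed from sequenced DNA templates on an Illumina sequencing chip, were incubated with fluorescently labeled MS2 coat protein at room temperature. Protein ranged from 1.5 nM to 3 μM, with 0.8–1.5 h incubation at the lowest and 10–20 min at the highest concentrations, in Tris-HCl pH 7.5 buffer with KCl, MgCl2, BSA, DTT, tRNA and Tween20, with or without input ligand. The median of per-cluster binding-curve fits gives the apparent Kd, and designs measured on fewer than 10 clusters were excluded.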

MS2 coat protein [2] = test: apparent Kd, MS2 coat protein; higher = weaker binding; RNA-MaP array; FMN 200 µM where present; details: designed as: OFF switch for flavin mononucleotide
Method in brief: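 On Illumina sequencing-chip clusters, designs were transcribed by stalled E. coli RNA polymerase and titrated with SNAP-549-labelled MS2 coat protein (0.7 or 1.5 nM, doubling to 3 µM), without and then with constant ligand, in 100 mM Tris-HCl pH 7.5, 80 mM KCl, 4 mM MgCl2, BSA, DTT, yeast tRNA and Tween-20. Apparent Kd is the median of filtered per-cluster curve fits to green signal normalised to red-channel RNA signal and control-cluster median Fmax.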

[3] = designed as: OFF switch for flavin mononucleotide, no ligand
[4] = ligand present: flavin mononucleotide, designed as: OFF switch for flavin mononucleotide
[5] = designed as: ON switch for flavin mononucleotide, no ligand
[6] = ligand present: flavin mononucleotide, designed as: ON switch for flavin mononucleotide
[7] = designed as: ON switch for theophylline, no ligand
[8] = ligand present: theophylline, designed as: ON switch for theophylline
[9] = ligand present: flavin mononucleotide

UUUAAGAGAGGAUAUGUAGAAUAUAACAUGAGGAUCACCCAUGUACAGAGUGUUAAAGUCACAGAAGGCUCCAUGU
apparent Kd (MS2 coat protein [1]; [3]): 27.5 nM
apparent Kd (MS2 coat protein [1]; [4]): 20.6 nM

AGGAUCCAGGAGAAGGCAACUGUAGUUUGGCAUUGAGGAUAUCCAAAGACCCGCUAGAUAGGAGCACAUGAGGAUCACCCAUGU
apparent Kd (MS2 coat protein [1]; [5]): 35.5 nM
apparent Kd (MS2 coat protein [1]; [6]): 19.1 nM

CGCGGAACAUGAGGAUCACCCAUGUUAUGUAACAGCAAACUAAGAAGGCGUUAUAUAAGUAUGGACGAGGAUAUUAGCUUGAGU
apparent Kd (MS2 coat protein [1]; [5]): 24.3 nM
apparent Kd (MS2 coat protein [1]; [6]): 8.8 nM

UAACCCGUGUAGAAGGCAAGCUCCGCGCUGGUCGUCAUCACAUGAGGAUCACCCAUGUGGAAGAUUGAGGAUAUACGCGCGAUG
apparent Kd (MS2 coat protein [1]; [3]): 5.45 nM
apparent Kd (MS2 coat protein [1]; [4]): 7.53 nM

GACAGGACGACAUGAGGAUCACCCAUGUGUUAGCGUGGAUAGCAGGAUAUAUUAUUUAGACUCGGAUAGAAGGGCUCGGACCUA
apparent Kd (MS2 coat protein [1]; [3]): 18.3 nM
apparent Kd (MS2 coat protein [1]; [4]): 14.5 nM

GAACAUGAGGAUCACCCAUGUAGACGCAGGCUAAUAGAAUCGAGAAGGGCUAUAUGGGAACGCCAGCAGGAUAUCGGAGGUCAA
apparent Kd (MS2 coat protein [1]; [5]): 84 nM
apparent Kd (MS2 coat protein [1]; [6]): 49.1 nM

GCAACAUGUUCAGGAUAUACGCUACAAACUCGUGUAGAAGGGAAGGAUACAAUUACAUGAGGAUCACCCAUGUGUUAUCCGAUU
apparent Kd (MS2 coat protein [1]; [5]): 23.7 nM
apparent Kd (MS2 coat protein [1]; [6]): 20.8 nM

CGUUCAGUCCAGCGGUUACAUGAGGAUCACCCAUGUUUAGAGAGAAGGGUUGGCACCAGGAUGUAACAGGAUAUCUCGCUUACG
apparent Kd (MS2 coat protein [1]; [5]): 171 nM
apparent Kd (MS2 coat protein [1]; [6]): 71.5 nM

GAUGUCAAACAGAAGGAAGACUUGUACAAGGACUUAGGAUAUGUACAUGAGGAUCACCCAUGUGACUAAUGCGGGCCAUAUGAC
apparent Kd (MS2 coat protein [1]; [3]): 15.1 nM
apparent Kd (MS2 coat protein [1]; [4]): 16.9 nM

CGUUAGCAGUAGAAGGUAGCCGGCAGGUCAGGGCGACCACAUGAGGAUCACCCAUGUCUAUGUUCUAAGGAUAUACUGACCCAA
apparent Kd (MS2 coat protein [1]; [3]): 5.2 nM
apparent Kd (MS2 coat protein [1]; [4]): 5.59 nM

AAUAAGAGCUCGGAUACCAGCGAAAACAGGCACAUGAGGAUCACCCAUGUUAACGCACUGCGCCCUUGGCAGCCGCACGUGUGUC
apparent Kd (MS2 coat protein [1]; [7]): 25.1 nM
apparent Kd (MS2 coat protein [1]; [8]): 12 nM

UUAGCACAUGAGGAUCACCCAUGUUAGGAUAUCCGUUAAUAUCAGGCAAGGUCUGAAAGGAGAAGGAACAUGAA
apparent Kd (MS2 coat protein [1]; [3]): 35.4 nM
apparent Kd (MS2 coat protein [1]; [4]): 67.9 nM

AUGAGCUGAGGAUAUAUUAACCUGUACAUGAGGAUCACCCAUGUAGCGUGUAGAGUGAGAAUAGAAGGCAGACAUC
apparent Kd (MS2 coat protein [1]; [3]): 17.2 nM
apparent Kd (MS2 coat protein [1]; [4]): 12.8 nM

UGUGGAACGGAAGGAUAUGGUCACCGAUGGUCUCCAGAAGGUCCGGGUGACCGAACAAUACAUGAGGAUCACCCAUGUAGCAAA
apparent Kd (MS2 coat protein [1]; [3]): 7 nM
apparent Kd (MS2 coat protein [1]; [4]): 6.84 nM

CAAUGAAACAUUCAGGAUAUGGUACAAGGAACAUGAGGAUCACCCAUGUCAAGAAAAGAAAAUCACCAGAAGGGAACAAGACAAAA
apparent Kd (MS2 coat protein [1]; [5]): 41.5 nM
apparent Kd (MS2 coat protein [1]; [6]): 32.3 nM

UAAAUACAUGAGGAUCACCCAUGUUUGGAUACCAGAUAUGACAUUAUCCCUUGGCAGCCAUUCGUUCCAAAUGCUAUUGUGAAGG
apparent Kd (MS2 coat protein [1]; [7]): 22.5 nM
apparent Kd (MS2 coat protein [1]; [8]): 31 nM

CACUGACAUGAGGAUCACCCAUGUAUGCUCGACCAAGGAUAUUGAUCAGACAAGCAUACGCAAGAAGGUGGUGAGA
apparent Kd (MS2 coat protein [1]; [5]): 222 nM
apparent Kd (MS2 coat protein [1]; [6]): 105 nM

AAUGACAUGAGGAUCACCCAUGUCCAUCUAAGCUCGGGUCUGCAGGAUAUUCCCGUGGGAUUAGGGAAGAAGGGCAGUGAUUGU
apparent Kd (MS2 coat protein [1]; [5]): 14 nM
apparent Kd (MS2 coat protein [1]; [6]): 7.02 nM

ACAUGAGGAUCACCCAUGUCUCGGGUGCCGGUUUUUACCUAGAGAAGGUGCGCAACGCUGUCACGCAAGGAUAUCUCACGAACA
apparent Kd (MS2 coat protein [1]; [3]): 231 nM
apparent Kd (MS2 coat protein [1]; [4]): 184 nM

CUAAAUCAUGUAGGAUAUGCGUGGCGAAGCUAUGCAGAAGGACAUGAGGAUCACCCAUGUCUUUCCGUCUGCGUACAGACGGAA
apparent Kd (MS2 coat protein [2]; no ligand): 28.6 nM
apparent Kd (MS2 coat protein [2]; [9]): 282 nM

CUUUUGUGAGGAUAUUAGUAGUAAACGAACAAAAUUAUUACUGAGAAGGCACAUGAGGAUCACCCAUGUUCCUC
apparent Kd (MS2 coat protein [2]; no ligand): 46 nM
apparent Kd (MS2 coat protein [2]; [9]): 575 nM
